Experimental data as given in ChEMBL document CHEMBL1134271 (J Med Chem, 2001).

Legend:
Endothelin-1 receptor [1] = target: T1, Endothelin-1 receptor (Rattus norvegicus, UniProt P26684); assay: Binding affinity against endothelin A receptor in MMQ cells in rat; format: cell-based
T1 sequence (P26684 whole entry): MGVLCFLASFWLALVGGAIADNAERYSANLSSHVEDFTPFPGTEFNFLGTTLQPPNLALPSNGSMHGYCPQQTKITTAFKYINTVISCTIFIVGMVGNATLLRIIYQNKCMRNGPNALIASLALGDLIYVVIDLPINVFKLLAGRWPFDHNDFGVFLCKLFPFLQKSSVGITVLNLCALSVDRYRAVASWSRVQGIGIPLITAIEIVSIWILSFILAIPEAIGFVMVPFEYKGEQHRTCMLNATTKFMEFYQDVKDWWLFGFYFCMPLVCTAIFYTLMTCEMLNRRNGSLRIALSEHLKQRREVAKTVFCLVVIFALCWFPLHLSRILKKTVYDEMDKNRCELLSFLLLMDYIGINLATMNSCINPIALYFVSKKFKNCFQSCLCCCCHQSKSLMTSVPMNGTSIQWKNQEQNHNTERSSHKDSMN

[2] = target: T2, Endothelin receptor type B (Homo sapiens, UniProt P24530); assay: Binding affinity against human endothelin B receptor in CHO cells; format: cell-based
T2 sequence (P24530 whole entry): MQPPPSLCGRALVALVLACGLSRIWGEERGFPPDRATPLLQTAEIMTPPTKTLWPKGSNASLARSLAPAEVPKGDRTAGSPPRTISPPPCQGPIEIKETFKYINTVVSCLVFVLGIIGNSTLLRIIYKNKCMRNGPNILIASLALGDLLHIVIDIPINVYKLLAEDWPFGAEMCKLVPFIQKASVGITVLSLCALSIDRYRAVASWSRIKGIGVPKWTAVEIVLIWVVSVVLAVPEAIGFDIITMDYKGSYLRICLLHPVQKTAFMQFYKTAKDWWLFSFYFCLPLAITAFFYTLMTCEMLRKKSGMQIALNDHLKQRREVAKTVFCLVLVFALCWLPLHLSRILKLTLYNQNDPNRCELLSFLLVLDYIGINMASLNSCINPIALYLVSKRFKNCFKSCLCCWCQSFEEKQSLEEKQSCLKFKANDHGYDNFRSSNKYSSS
Procedure, shortened: (§1)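 Human ET-A and ET-B receptors expressed in CHO cells, run as a second binding assay alongside the rat/porcine screen. IC50 was derived from radioligand displacement: [125I]ET-1 for ET-A and [125I]ET-3 for ET-B.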

[3] = Compound was evaluated for pharmacokinetic data, Cmax; format: ADME, organism-based; settings: in vivo
Procedure, shortened: (§2)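 Rats (n = 3) were given 10 mg/kg by oral gavage. Plasma drug concentration was followed over time and compared with the intravenous time course. Oral half-life, Cmax, AUC and oral bioavailability were derived from these profiles.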

[4] = (§3) Compound was evaluated for bioavailability; format: ADME, organism-based; settings: eutheria, in vivo; procedure, shortened: as §2
[5] = Compound was evaluated for half-life period when administered intravenously; format: ADME, organism-based; settings: in vivo, iv
Procedure, shortened: (§4)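 Rats were dosed by intravenous injection at 5 mg/kg. Plasma drug levels were followed over time, and half-life was derived from the iv time course.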

[6] = Compound was evaluated for pharmacokinetic data, area under curve (AUC); format: ADME; procedure, shortened: as §2
Endothelin-1 receptor [7] = target: T3, Endothelin-1 receptor (Homo sapiens, UniProt P25101); assay: Binding affinity against human Endothelin A receptor; procedure, shortened: as §1
T3 sequence (P25101 whole entry): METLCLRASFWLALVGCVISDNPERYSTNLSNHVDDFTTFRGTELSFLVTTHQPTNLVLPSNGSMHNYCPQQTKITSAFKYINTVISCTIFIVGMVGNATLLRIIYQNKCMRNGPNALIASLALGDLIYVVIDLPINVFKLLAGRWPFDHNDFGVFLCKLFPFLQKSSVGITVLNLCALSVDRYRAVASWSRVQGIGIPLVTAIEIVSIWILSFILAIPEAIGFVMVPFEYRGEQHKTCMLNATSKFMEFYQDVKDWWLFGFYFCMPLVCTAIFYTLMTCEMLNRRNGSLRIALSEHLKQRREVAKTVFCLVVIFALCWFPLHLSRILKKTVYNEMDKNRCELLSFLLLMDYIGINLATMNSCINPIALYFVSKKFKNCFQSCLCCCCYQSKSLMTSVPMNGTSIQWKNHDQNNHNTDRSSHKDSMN

[8] = Compound was evaluated for half life period when administered orally; format: ADME, organism-based; settings: in vivo, po; procedure, shortened: as §2
[9] = Compound was evaluated for half life period when administered intravenously; format: ADME, organism-based; settings: in vivo, iv; procedure, shortened: as §4
[10] = as §3; format: ADME, organism-based; settings: eutheria, in vivo; remark: listed apart in the source
Procedure, shortened: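 Rats received the drug by intravenous injection (5 mg/kg) and by oral gavage (10 mg/kg), three rats per route. Plasma drug levels were followed over time. Oral bioavailability (F) was derived by comparing plasma exposure after oral dosing with that after iv dosing.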

With `CCCCN(CCCC)C(=O)CN1C[C@H](c2ccc3c(c2)OCC3)[C@@H](C(=O)O)[C@@H]1c1ccc(OC)cc1` as the compound, how does the IC50 (Endothelin-1 receptor [1]) read?
The IC50 was 1.2 nM.

For `CCCCN(CCCC)C(=O)CN1C[C@H](c2ccc3c(c2)CCO3)[C@@H](C(=O)O)[C@@H]1c1ccc(CC)c(F)c1`, which IC50 [2] is on record?
The IC50 was 3050 nM.

Which IC50 (Endothelin-1 receptor [1]) does the source give for `CCCCN(CCCC)C(=O)CN1C[C@H](c2ccc3occc3c2)[C@@H](C(=O)O)[C@@H]1c1ccc(OC)cc1` here?
The IC50 was 0.48 nM.

For `CCCCN(CCCC)C(=O)CN1C[C@H](c2ccc3c(c2)CCO3)[C@@H](C(=O)O)[C@@H]1c1ccc(CC)cc1`, which IC50 (Endothelin-1 receptor [1]) is on record?
Its IC50 is 0.92 nM.

For `CCCCN(CCCC)C(=O)CN1C[C@H](c2ccc3c(c2)OCCO3)[C@@H](C(=O)O)[C@@H]1c1ccc(CC)cc1`, which IC50 (Endothelin-1 receptor [1]) is on record?
Its IC50 is 5.2 nM.

With `CCCCN(CCCC)C(=O)CN1C[C@H](c2ccc3c(c2)CCO3)[C@@H](C(=O)O)[C@@H]1c1ccc(C)cc1` as the compound, how does the IC50 (Endothelin-1 receptor [1]) read?
Its IC50 is 0.78 nM.

With `CCCCN(CCCC)C(=O)CN1C[C@H](c2ccc3c(c2)CCO3)[C@@H](C(=O)O)[C@@H]1c1ccc(C)c(F)c1` (stereo in doubt; 8a) as the compound, how does the Cmax [3] read?
Its Cmax is 1840 ng/mL.

What about the bioavailability [4] of the same compound?
The bioavailability was 71.7%.

What about the half-life [5] of the same compound?
The half-life was 2.1 h.

And the AUC [6]?
Its AUC is 12500 ng·h/mL.

And the IC50 [2]?
The IC50 was 6200 nM.

And the Ki (Endothelin-1 receptor [7])?
Its Ki is 0.039 nM.

And the T1/2 [8]?
Its T1/2 is 4.7 h.

What does the source list for `CCCCN(CCCC)C(=O)CN1C[C@H](c2ccc3c(c2)CCO3)[C@@H](C(=O)O)[C@@H]1c1ccc(C)c(F)c1` (stereo in doubt; 8)?
Cmax ([3]; read-out: Cmax): 930 ng/mL; bioavailability ([4]; read-out: Bioavailability): 65.6%; half-life [9]: 4.7 h; AUC [6]: 9400 ng·h/mL; IC50 [2]: 4400 nM; half-life [8]: 5.8 h

Which IC50 (Endothelin-1 receptor [1]) does the source give for `CCCCN(CCCC)C(=O)CN1C[C@H](c2ccc3c(c2)OCO3)[C@@H](C(=O)O)[C@@H]1c1ccc(F)c(F)c1` here?
The IC50 was 1.38 nM.

With `CCCCN(CCCC)C(=O)CN1C[C@H](c2ccc3c(c2)OCO3)[C@@H](C(=O)O)[C@@H]1c1ccc(C(F)(F)F)cc1` as the compound, how does the IC50 (Endothelin-1 receptor [1]) read?
The IC50 was 3.28 nM.

Which AUC [6] does the source give for `CCCCN(CCCC)C(=O)CN1C[C@H](c2cc(OC)c3c(c2)OCO3)[C@@H](C(=O)O)[C@@H]1CC(C)(C)CCC` [ABT-546] here?
Its AUC is 3270 ng·h/mL.

And the bioavailability [10]?
The bioavailability was 47.7%.

For `CCCCN(CCCC)C(=O)CN1C[C@H](c2ccc3c(c2)OCO3)[C@@H](C(=O)O)[C@@H]1c1ccc(CC)cc1`, which IC50 (Endothelin-1 receptor [1]) is on record?
Its IC50 is 0.17 nM.

For `CCCCN(CCCC)C(=O)CN1C[C@H](c2ccc3c(c2)OCCO3)[C@@H](C(=O)O)[C@@H]1c1ccc(CC)c(F)c1`, which IC50 [2] is on record?
The IC50 was 950 nM.

Which IC50 (Endothelin-1 receptor [1]) does the source give for `CCCCN(CCCC)C(=O)CN1C[C@H](c2ccc3c(c2)OCO3)[C@@H](C(=O)O)[C@@H]1c1ccc(C)cc1` here?
The IC50 was 0.12 nM.

What does the source list for `CCCCN(CCCC)C(=O)CN1C[C@H](c2ccc3c(c2)OCO3)[C@@H](C(=O)O)[C@@H]1c1ccc(OC)cc1`?
Cmax ([3]; read-out: Cmax): 3440 ng/mL; bioavailability ([4]; read-out: Bioavailability): 60.2%; AUC [6]: 7360 ng·h/mL; half-life [8]: 6.2 h

With `CCCCN(CCCC)C(=O)CN1C[C@H](c2ccc3c(c2)OCO3)[C@@H](C(=O)O)[C@@H]1c1ccc(CCC)cc1` as the compound, how does the IC50 (Endothelin-1 receptor [1]) read?
Its IC50 is 1.06 nM.

Which IC50 (Endothelin-1 receptor [1]) does the source give for `CCCCN(CCCC)C(=O)CN1C[C@H](c2ccc3c(c2)OCCO3)[C@@H](C(=O)O)[C@@H]1c1ccc(OC)cc1` here?
The IC50 was 0.85 nM.

Which IC50 (Endothelin-1 receptor [1]) does the source give for `CCCCN(CCCC)C(=O)CN1C[C@H](c2ccc3c(c2)OCO3)[C@@H](C(=O)O)[C@@H]1c1ccc(OC)c(OC)c1` here?
The IC50 was 0.11 nM.

With `CCCCN(CCCC)C(=O)CN1C[C@H](c2ccc3c(c2)OCO3)[C@@H](C(=O)O)[C@@H]1c1ccc(OC)c(F)c1` as the compound, how does the IC50 (Endothelin-1 receptor [1]) read?
Its IC50 is 0.07 nM.
